TRPC6 inh: blocks the mouse TRPC6 cation channel; B-score at 10 µM; AID 2553; 1.1% of 310,000 active; HEK293-TRPC6, membrane potential dye, ACh-evoked depolarization; stronger effect = lower value;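 active = B-score under library mean minus 3 SD, initial fluorescence not abnormally high, positive integrated signal ratio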;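 note: B-score derived from integrated fluorescence ratio over the kinetic read; more negative B-score means stronger inhibition of depolarization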
TRPC4 potent: TRPC4 (mouse) allosteric potentiation. Q9QUQ5. HEK293 TRPC4beta/mu-opioid, DAMGO EC20, Fluo-4 Ca2+ flux; stronger effect = higher value. B-score at 10 µM. 0.42% of 310,000 active. AID 2227;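 active = B-score of calcium response area above 5 SD of library B-scores, with initial fluorescence ratio within 5 SD of library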;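 note: B-score of integrated fluorescence ratio over time as area under calcium response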
Target sequence (Q9QUQ5 whole entry, looked up): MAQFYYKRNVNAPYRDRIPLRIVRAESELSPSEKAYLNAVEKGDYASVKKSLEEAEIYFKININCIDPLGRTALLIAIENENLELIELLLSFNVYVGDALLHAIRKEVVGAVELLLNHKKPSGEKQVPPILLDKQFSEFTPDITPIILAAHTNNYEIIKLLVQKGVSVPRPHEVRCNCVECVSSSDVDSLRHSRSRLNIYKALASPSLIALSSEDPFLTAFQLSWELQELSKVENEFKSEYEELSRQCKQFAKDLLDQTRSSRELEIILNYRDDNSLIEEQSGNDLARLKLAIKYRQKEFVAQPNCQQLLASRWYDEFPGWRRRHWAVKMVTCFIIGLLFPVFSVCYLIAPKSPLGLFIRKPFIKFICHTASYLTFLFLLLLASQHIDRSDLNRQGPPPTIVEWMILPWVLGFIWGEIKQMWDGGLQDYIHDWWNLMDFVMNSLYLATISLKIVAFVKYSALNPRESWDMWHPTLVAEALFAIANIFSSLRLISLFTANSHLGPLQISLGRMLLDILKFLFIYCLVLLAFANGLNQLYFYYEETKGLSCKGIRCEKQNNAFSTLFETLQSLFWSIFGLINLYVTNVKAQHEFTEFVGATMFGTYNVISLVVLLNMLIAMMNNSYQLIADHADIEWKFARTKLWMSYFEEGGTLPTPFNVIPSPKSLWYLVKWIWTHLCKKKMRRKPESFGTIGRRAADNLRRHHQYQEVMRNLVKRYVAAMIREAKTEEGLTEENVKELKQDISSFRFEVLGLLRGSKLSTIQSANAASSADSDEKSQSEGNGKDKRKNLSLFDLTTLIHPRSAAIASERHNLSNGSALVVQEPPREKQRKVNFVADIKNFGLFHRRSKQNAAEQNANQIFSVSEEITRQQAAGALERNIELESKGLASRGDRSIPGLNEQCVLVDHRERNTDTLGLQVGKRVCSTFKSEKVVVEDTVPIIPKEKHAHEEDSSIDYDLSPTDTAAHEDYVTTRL
TRPC6 act: activates the mouse TRPC6 cation channel. B-score at 10 µM. 0.13% of 310,000 active. HEK293-TRPC6 membrane potential dye fluorescence; stronger effect = higher value. AID 2550. Q61143;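 active = B-score of the integrated fluorescence ratio above library mean plus 3 SD, and starting fluorescence ratio within library mean plus 5 SD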;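 note: higher score means more depolarization so channel activation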
TRPC4 agonist: activators of mouse TRPC4 channel. AID 2237. HEK293 TRPC4beta/mu-opioid, Fluo4 calcium fluorescence; stronger effect = higher value. 0.49% of 310,000 active. Q9QUQ5. B-score at 10 µM;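 active = B-score above 5 SD of library B-scores, and initial fluorescence ratio not above library mean plus 5 SD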;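 note: positive B-score marks a calcium rise read as TRPC4 activation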
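Material: HEK293 stable line with TRPC4beta plus mu-opioid receptor; technique: Fluo4 calcium-sensitive dye fluorescence, kinetic, 1 Hz baseline; timing: Fluo4 dye loading 45 min at room temperature, 110 s recording; controls: assay buffer as low control, maximal DAMGO as high control; read-out: integrated baseline-normalised fluorescence ratio, converted to per-well B score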
Kir21 block: Kir2.1 (mouse) channel inhibition; P35561; HEK293-Kir2.1, FluxOR thallium flux fluorescence; stronger effect = lower value; B-score at 10 µM; 0.85% of 310,000 active; AID 1672;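 active = fluorescence ratio B-score at or below minus 3 SD of library scores, with starting-brightness B-score within 2 SD, cut at about -4.2 in these data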;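 note: channel flux triggered by added potassium and thallium sulfate stimulus; B-score of peak minus minimum fluorescence over baseline after thallium stimulus; more negative B-score means stronger Kir2.1 block with less thallium influx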
TRPC4 block: TRPC4 (mouse) channel inhibition; Q9QUQ5; 0.39% of 300,000 active; B-score at 10 µM; HEK293 TRPC4beta/mu-opioid, DAMGO-evoked Fluo4 calcium flux; stronger effect = lower value;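 active = B-score over 3 SD under the library average, no early fluorescence shift, positive overall ratio signal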
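Assay system: TRPC4beta/mu-opioid receptor HEK293 cell line; compound dosing: single concentration per test compound; detection: Fluo4 Ca2+ flux fluorescence; evaluation: per-well B score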
TRPC4 spec 2: second check of whether TRPC6 inhibitors also affect mouse TRPC4; shares compounds with TRPC6 inh; HEK293 TRPC4/MOR, membrane potential dye fluorescence; channel activated by saturating DAMGO dose; inhibition, % at 10 µM; 42% of 920 active;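 active = compounds whose fluorescence signal differed from control wells by over 3 SD, either direction, in both duplicate plates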
TRPC4 spec: mouse TRPC4 off-target activity of TRPC6 inhibitors | shares compounds with TRPC6 inh | HEK293 TRPC4/mu-opioid, membrane potential fluorescence | activity change, negative = inhibition, % at 10 µM | 61% of 920 active | AID 2777;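 active = rise or fall in signal beyond 3 SD of buffer-only wells in both replicate plates, either sign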;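 note: integrated kinetic ratio of fluorescence range over baseline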
HEK293 MPD ctr 2-1: second check of TRPC6 inhibitor effects in parental HEK293 cells. shares compounds with TRPC6 inh. parental HEK293 membrane potential dye fluorescence; maximal acetylcholine challenge after compound addition. signal change vs control, % at 10 µM. 31% of 920 active. AID 2779;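 active = membrane potential signal moving either way by over 3 SD of the maximum-effect control, in both duplicate plates, meaning non-specific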
HEK293 MPD ctr-1: checks TRPC6 inhibitor effects in parental HEK293 cells; AID 2780; 60% of 920 active; parental HEK293 membrane potential dye fluorescence; membrane potential signal change, % at 10 µM; shares compounds with TRPC6 inh;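 active = membrane potential signal shifting up or down by more than 3 SD of buffer-only wells, on both duplicate plates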
HEK293 MPD ctr-2: parental HEK293 nonspecific activity of TRPC6 modulators. shares compounds with TRPC6 inh. membrane potential dye fluorescence. membrane potential signal change, % at 10 µM. 51% of 2,400 active. AID 488924;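 active = membrane potential signal moves up or down beyond 5 SD from buffer-only wells, on both duplicate plates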
HEK293 MPD ctr 2-2: second check of TRPC6 modulator effects in parental HEK293 cells | membrane potential dye fluorescence; after compound, maximal acetylcholine stimulation | inhibition, % at 10 µM | 14% of 2,400 active | shares compounds with TRPC6 inh | AID 488926;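 active = membrane potential signal drops by more than 5 SD from the mean control signal, in both duplicate plates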;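 note: plate controls were acetylcholine ECmax control wells for no effect and buffer only wells for full effect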
TRPC4 ctr mod: selectivity of TRPC6 modulators against mouse TRPC4 | percent change from control (negative = decrease, positive = increase), % at 10 µM | 69% of 2,400 active | shares compounds with TRPC6 inh | HEK293 TRPC4/mu-opioid, membrane potential fluorescence | AID 488927;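 active = membrane potential signal moved up or down beyond 5 SD of buffer control wells, in both duplicate plates, actives on both sides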;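 note: plate controls were assay buffer wells for no effect and DAMGO maximal-effect wells for full effect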
TRPC4/MOR inh 2: second check of whether TRPC6 modulators also affect mouse TRPC4 | shares compounds with TRPC6 inh | HEK293 TRPC4/mu-opioid, membrane potential dye fluorescence; stimulated with maximal-effect DAMGO | inhibition, % at 10 µM | 55% of 2,400 active | AID 488928;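 active = drop in membrane potential signal beyond 5 SD of the control wells in both duplicate plates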;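 note: TRPC4 counter screen for TRPC6 hits run under conditions tuned for TRPC6 not TRPC4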
TRPC6 block conf: confirmation of mouse TRPC6 inhibitors; shares compounds with TRPC6 inh; HEK293-TRPC6, membrane potential dye, ACh-evoked depolarization; inhibition, % at 10 µM; 43% of 3,300 active; AID 488960;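 active = fluorescence ratio falls more than 5 SD below the full-stimulation control mean, in both duplicate runs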;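 note: integrated fluorescence ratio of peak minus minimum over baseline after agonist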
TRPC6 act conf: mouse TRPC6 activator confirmation | shares compounds with TRPC6 inh | activation, % at 10 µM | AID 488961 | 11% of 2,800 active | HEK293-TRPC6 membrane potential dye fluorescence, FDSS;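 active = ratio signal rise beyond 5 SD above unstimulated control wells' mean, seen in both duplicate runs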;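 note: plate controls were buffer EC0 wells for no effect and acetylcholine ECmax response for full effect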
* = called active by the depositor; i = inactive; nt = no result shown; ! = not confirmed by another sample. Most compounds without a hit are left out; they make up all but 2.9% or so of the library.

SMILES | TRPC6 inh | TRPC4 potent | TRPC6 act | TRPC4 agonist | Kir21 block | TRPC4 block | HEK293 MPD ctr-2 | HEK293 MPD ctr 2-2 | TRPC4 ctr mod | TRPC4/MOR inh 2 | TRPC6 block conf | TRPC6 act conf | others
O=C1N/C(=N\S(=O)(=O)Cc2ccccc2)S/C1=C/c1cc([N+](=O)[O-])ccc1O | i | i | 12.7* | i | -0.66 | i | 177.0%* | i | 33.0%* | i | i | 121.5%*
CN1C2CCC1CC(N(CCc1ccccc1)C(=O)c1ccc(Cl)cc1)C2 (stereo unspecified) | i | i | i | i | -0.3 | i | nt | nt | nt | nt | nt | nt
COc1ccccc1C(=O)NC(=O)COC(=O)C1(C)CC1(Cl)Cl (stereo unspecified) | i | i | i | i | 0.98 | i | nt | nt | nt | nt | nt | nt
CCOC(=O)Cc1csc(NS(=O)(=O)c2ccc(C(F)(F)F)cc2)n1 | i | i | i | i | 0.67 | i | nt | nt | nt | nt | nt | nt
O=C(CCCN1CCOCC1)c1ccc2c(c1)OCCO2 | i | i | i | i | 0.76 | i | nt | nt | nt | nt | nt | nt
O=C(CSc1nnc(-c2ccco2)n1Cc1ccccc1)OC1CCCCC1 | i | i | 11.8* | i | -3.97 | i | 382.5%* | i | 53.0%* | 52.0%* | i | 86.0%*
CN1CCN(c2ccccc2NC(=O)c2ccc(-c3ccccc3[N+](=O)[O-])o2)CC1 | i | i | i | i | -2.87 | i | nt | nt | nt | nt | nt | nt
COc1ccccc1N1CCN(CC(O)COCCOc2ccc(Br)cc2)CC1 (stereo unspecified) | i | i | i | i | -1.65 | i | nt | nt | nt | nt | nt | nt
Cc1ccc2nc3c(cc(C(=O)NCc4ccco4)c(=N)n3Cc3ccco3)c(=O)n2c1 | i | i | i | i | -1.12 | i | nt | nt | nt | nt | nt | nt
C=CCN(C(=O)Cn1nnc2ccccc21)C(C(=O)NCCOC)c1ccc(OC)cc1OC (stereo unspecified) | i | i | i | i | 0.42 | i | nt | nt | nt | nt | nt | nt
CCCCc1ccc(-c2csc(/C(C#N)=C\c3ccc(C)o3)n2)cc1 | -8.41* | i | i | i | -0.19 | i | nt | nt | nt | nt | i | nt | TRPC4 spec 2=i;TRPC4 spec=i;HEK293 MPD ctr 2-1=i;HEK293 MPD ctr-1=i
CCn1c(SCC(=O)Nc2cc(OC)ccc2OC)nnc1C1CCCCC1 | i | i | i | i | -0.61 | i | nt | nt | nt | nt | nt | nt
NCCCn1c(C(=O)c2ccc(Cl)cc2)c2ccc(C(F)(F)F)cc2[n+]1[O-] | -9.34* | i | i | i | 0.02 | i | nt | nt | nt | nt | 67.3%* | i | TRPC4 spec 2=55.5%*;TRPC4 spec=-11.3%*;HEK293 MPD ctr 2-1=i;HEK293 MPD ctr-1=-179.5%*
Cc1noc(C)c1S(=O)(=O)N1CCC(C(=O)NCCN2CCC(C)CC2)CC1 | i | i | i | i | 0.63 | i | nt | nt | nt | nt | nt | nt
N#C/C(C(N)=O)=c1/ccc2c(c1)N1C3=C(CCCC3)CC3CCCCC31N=2 (stereo unspecified) | -12.4* | i | i | i | 1.13 | i | -262.5%* | 82.0%* | -52.5%* | 94.0%* | 80.0%* | i
Cc1ccc(C(=O)C2CCN(CC(=O)Nc3ccccc3C)CC2)cc1 | i | i | i | i | -0.99 | i | nt | nt | nt | nt | nt | nt
O=C(c1cccs1)N1CCN(C23CC4CC(CC(C4)C2)C3)CC1 | -6.33* | i | i | i | 0.47 | i | 114.5%* | i | 17.5%* | i | 44.5%* | nt
CC1=Nc2ccc(C)c3nc(C)cc(c23)N1c1ccc(C)cc1 | -13.3* | i | i | i | 1.79 | i | -157.0%* | 88.5%* | -33.0%* | 82.5%* | 87.0%* | i
CCc1ccc2c(c1)C1(NN=C(c3ccc(C)cc3)S1)C(=O)N2 (stereo unspecified) | i | i | i | i | 2.67 | i | nt | nt | nt | nt | nt | nt
O=C(COc1ccc(Cl)cc1Cl)NNC(=S)NCc1ccco1 | -5.37* | i | i | i | -2.5 | i | i | i | i | i | i | i
CCOc1ccc2c(c1)-c1c(ssc1=S)C(C)(C)N2 | -5.34* | i | i | i | 0.61 | i | i | i | -21.5%* | 63.5%* | i | i
CCOC(=O)N1CCN(C(=O)CN(c2cc(Cl)ccc2OC)S(=O)(=O)c2ccccc2)CC1 | -7.89* | i | i | i | -0.94 | i | nt | nt | nt | nt | i | i | TRPC4 spec 2=i;TRPC4 spec=7.5%*;HEK293 MPD ctr 2-1=i;HEK293 MPD ctr-1=3.1%*
Cc1nn2c(NCCCN(C)C)c3c(nc2c1-c1ccccc1)CCC3 | -7.94* | i | i | i | -1.46 | i | -167.0%* | i | -30.5%* | 55.0%* | i | i
C=CCNC(=S)NNC(=O)c1ccc(=O)n(Cc2ccc(Cl)cc2Cl)c1 | i | i | i | i | -1.12 | i | nt | nt | nt | nt | nt | nt
CC(N)C12CC3CC(CC(C3)C1)C2 (stereo unspecified) | -5.39*! | i | i | i | 0.08 | i | i | i | i | 29.5%* | i | i
O=C(COC(=O)c1ncc(Cl)c(Cl)c1Cl)Nc1ccc(Cl)cn1 | i | i | i | i | 1.11 | i | nt | nt | nt | nt | nt | nt

High-throughput results from PubChem.
